Measurements published in ChEMBL document CHEMBL3091303, “1,3-Dialkyl-substituted tetrahydropyrimido[1,2-f]purine-2,4-diones as multiple target drugs for the potential treatment of neurodegenerative diseases” (Bioorg Med Chem, 2013).

What was measured:
[1] = target: T1, MAO-A (amine oxidase [flavin-containing] A) (Homo sapiens, UniProt P21397); assay: Inhibition of human MAO-A at 10 uM relative to control
T1 sequence (P21397 whole entry): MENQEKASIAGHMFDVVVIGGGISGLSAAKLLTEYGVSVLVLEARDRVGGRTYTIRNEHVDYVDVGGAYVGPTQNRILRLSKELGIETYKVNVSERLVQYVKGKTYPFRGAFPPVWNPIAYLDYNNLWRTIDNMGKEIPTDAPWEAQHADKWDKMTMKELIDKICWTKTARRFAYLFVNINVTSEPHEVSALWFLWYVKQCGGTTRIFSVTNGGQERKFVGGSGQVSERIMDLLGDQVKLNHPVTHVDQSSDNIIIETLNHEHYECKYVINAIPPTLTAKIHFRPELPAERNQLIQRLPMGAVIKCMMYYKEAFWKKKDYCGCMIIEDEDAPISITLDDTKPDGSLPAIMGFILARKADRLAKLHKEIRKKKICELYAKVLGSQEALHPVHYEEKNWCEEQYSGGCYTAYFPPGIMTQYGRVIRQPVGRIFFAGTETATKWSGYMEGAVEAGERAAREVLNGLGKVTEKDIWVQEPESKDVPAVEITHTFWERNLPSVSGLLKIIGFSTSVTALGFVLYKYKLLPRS
Outline: (§1)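 Human MAO-A and MAO-B inhibition, screened first at a test concentration of 10 µM.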

[2] = target: T2, Adenosine receptor A2b (Homo sapiens) (UniProt P29275); assay: Displacement of [3H]PSB-603 from human adenosine A2B receptor relative to control; parameters: concentration or dose not given beside the values; settings: concentration not given here
T2 sequence (whole entry): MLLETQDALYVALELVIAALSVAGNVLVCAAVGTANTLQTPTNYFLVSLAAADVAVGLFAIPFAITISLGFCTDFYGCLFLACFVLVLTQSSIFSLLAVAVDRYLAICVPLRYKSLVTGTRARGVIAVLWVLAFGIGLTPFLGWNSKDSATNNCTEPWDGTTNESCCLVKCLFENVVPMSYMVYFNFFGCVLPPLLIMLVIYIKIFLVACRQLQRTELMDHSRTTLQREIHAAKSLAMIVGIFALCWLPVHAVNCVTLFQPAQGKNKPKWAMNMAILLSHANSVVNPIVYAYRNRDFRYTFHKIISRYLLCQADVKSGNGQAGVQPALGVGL

[3] = target: T3, Amine oxidase [flavin-containing] B (Homo sapiens, UniProt P27338); assay: Inhibition of human MAO-B
T3 sequence (P27338 whole entry): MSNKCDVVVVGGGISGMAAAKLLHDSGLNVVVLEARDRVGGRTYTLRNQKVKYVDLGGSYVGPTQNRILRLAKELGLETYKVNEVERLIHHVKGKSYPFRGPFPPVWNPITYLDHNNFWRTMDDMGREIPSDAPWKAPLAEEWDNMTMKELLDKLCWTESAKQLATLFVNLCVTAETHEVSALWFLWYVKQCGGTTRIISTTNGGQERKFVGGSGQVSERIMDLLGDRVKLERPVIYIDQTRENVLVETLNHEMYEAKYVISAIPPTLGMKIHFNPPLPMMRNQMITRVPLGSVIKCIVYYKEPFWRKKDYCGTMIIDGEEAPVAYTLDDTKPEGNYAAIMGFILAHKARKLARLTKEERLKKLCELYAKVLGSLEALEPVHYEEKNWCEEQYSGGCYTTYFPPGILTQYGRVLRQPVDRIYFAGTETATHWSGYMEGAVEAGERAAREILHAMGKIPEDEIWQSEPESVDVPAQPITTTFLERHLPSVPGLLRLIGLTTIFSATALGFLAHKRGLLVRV

[4] = target: T4, Adenosine receptor A3 (Homo sapiens, UniProt P0DMS8); assay: Displacement of [3H]PSB-11 from human adenosine A3 receptor expressed in CHO cells; assay type: cell-based
T4 sequence (P0DMS8 whole entry): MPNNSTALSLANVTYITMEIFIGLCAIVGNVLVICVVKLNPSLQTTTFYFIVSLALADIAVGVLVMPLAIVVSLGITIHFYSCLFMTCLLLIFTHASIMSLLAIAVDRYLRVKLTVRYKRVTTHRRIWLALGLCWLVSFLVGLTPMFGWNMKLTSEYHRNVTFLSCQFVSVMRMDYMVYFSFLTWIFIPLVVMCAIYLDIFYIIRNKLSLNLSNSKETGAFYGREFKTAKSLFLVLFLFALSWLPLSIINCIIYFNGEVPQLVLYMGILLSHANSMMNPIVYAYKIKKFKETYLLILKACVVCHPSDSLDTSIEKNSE

[5] = target: T5, Adenosine receptor A1 (Rattus norvegicus, UniProt P25099); assay: Displacement of [3H]CCPA from adenosine A1 receptor in rat brain cortex; assay type: tissue-based
T5 sequence (P25099 whole entry): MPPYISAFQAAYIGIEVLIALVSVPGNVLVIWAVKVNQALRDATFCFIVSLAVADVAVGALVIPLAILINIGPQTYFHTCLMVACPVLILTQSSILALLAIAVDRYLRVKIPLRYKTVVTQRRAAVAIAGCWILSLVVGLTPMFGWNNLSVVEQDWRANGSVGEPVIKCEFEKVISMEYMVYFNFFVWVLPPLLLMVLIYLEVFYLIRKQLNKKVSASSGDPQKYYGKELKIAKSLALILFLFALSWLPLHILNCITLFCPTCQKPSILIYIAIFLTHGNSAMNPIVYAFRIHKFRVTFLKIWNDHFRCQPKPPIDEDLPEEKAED
Outline: (§2)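 Radioligand binding to rat A1 receptors in rat brain cortical membrane preparations. Values are given as Ki, or as % inhibition of radioligand binding at the indicated concentration.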

[6] = target: Adenosine receptor A2a (Rattus norvegicus, UniProt P30543); assay: Displacement of [3H]MSX-2 from adenosine A2A receptor in rat brain striatum; assay type: tissue-based
Chain of Adenosine receptor A2a (P30543 whole entry): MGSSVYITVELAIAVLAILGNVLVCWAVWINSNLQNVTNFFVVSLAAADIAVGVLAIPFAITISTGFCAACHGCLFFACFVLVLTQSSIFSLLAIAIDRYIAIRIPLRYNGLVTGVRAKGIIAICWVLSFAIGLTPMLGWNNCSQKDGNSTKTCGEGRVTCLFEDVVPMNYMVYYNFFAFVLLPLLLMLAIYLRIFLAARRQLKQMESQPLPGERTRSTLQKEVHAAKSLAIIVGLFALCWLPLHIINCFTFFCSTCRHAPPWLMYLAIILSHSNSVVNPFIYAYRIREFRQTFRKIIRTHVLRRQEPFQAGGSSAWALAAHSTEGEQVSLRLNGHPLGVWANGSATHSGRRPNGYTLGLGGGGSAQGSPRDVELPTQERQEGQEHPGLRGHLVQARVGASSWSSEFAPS

[7] = target: T6, Adenosine receptor A2b (Homo sapiens, UniProt P29275); assay: Displacement of [3H]PSB-603 from human adenosine A2B receptor
T6 sequence (P29275 whole entry): T2 sequence (whole entry)

[8] = target: T7, Amine oxidase [flavin-containing] A (Homo sapiens, UniProt P21397); assay: Inhibition of human MAO-A; outline: as §1
T7 sequence (P21397 whole entry): T1 sequence (P21397 whole entry)

[9] = target: T8, Adenosine receptor A1 (Rattus norvegicus) (UniProt P25099); assay: Displacement of [3H]CCPA from adenosine A1 receptor in rat brain cortex relative to control; assay type: tissue-based; parameters: concentration or dose not given beside the values; settings: concentration not given here; outline: as §2
T8 sequence (whole entry): T5 sequence (P25099 whole entry)

[10] = target: T9, Adenosine receptor A3 (Homo sapiens) (UniProt P0DMS8); assay: Displacement of [3H]PSB-11 from human adenosine A3 receptor expressed in CHO cells relative to control; assay type: cell-based; parameters: concentration or dose not given beside the values; settings: concentration not given here
T9 sequence (whole entry): T4 sequence (P0DMS8 whole entry)

[11] = target: T10, MAO-B (amine oxidase [flavin-containing] B) (Homo sapiens, UniProt P27338); assay: Inhibition of human MAO-B at 10 uM relative to control; outline: as §1
T10 sequence (P27338 whole entry): T3 sequence (P27338 whole entry)

[12] = target: T11, Adenosine receptor A1 (Homo sapiens, UniProt P30542); assay: Displacement of [3H]CCPA from human adenosine A1 receptor expressed in CHO cells; assay type: cell-based
T11 sequence (P30542 whole entry): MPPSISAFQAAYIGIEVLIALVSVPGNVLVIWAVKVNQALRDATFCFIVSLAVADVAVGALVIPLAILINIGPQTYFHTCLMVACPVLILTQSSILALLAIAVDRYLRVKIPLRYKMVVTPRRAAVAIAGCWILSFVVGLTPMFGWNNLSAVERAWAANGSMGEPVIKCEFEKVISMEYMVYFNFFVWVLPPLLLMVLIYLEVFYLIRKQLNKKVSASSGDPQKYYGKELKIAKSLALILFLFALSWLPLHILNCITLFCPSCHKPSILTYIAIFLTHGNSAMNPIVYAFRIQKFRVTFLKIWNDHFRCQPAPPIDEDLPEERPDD
Outline: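 Radioligand binding to human receptors recombinantly expressed in Chinese hamster ovary (CHO) cells. Results are Ki, or % inhibition of radioligand binding at the indicated concentration.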

| Structure (SMILES) | inhibition at 10 µM [1] [%] | inhibition [2] [%] | IC50 [3] [µM] | Ki [4] [µM] | Ki [5] [µM] | Ki [6] [µM] | Ki [7] [µM] | IC50 [8] [µM] | inhibition [9] [%] | inhibition [10] [%] | inhibition at 10 µM [11] [%] | Ki [12] [µM] |
| --- | --- | --- | --- | --- | --- | --- | --- | --- | --- | --- | --- | --- |
| CCn1c(=O)c2c(nc3n2CCCN3c2cccc(OC)c2)n(CC)c1=O | 4 | 21 | 6.39 | 6.8 | 1.24 | 5.37 | > 1 | > 10 | – | – | – | – |
| Cn1c(=O)c2c(nc3n2CCCN3CC(=O)N2CCN(Cc3ccc(Cl)cc3)CC2)n(C)c1=O | – | – | > 10 | > 10 | > 1.5 | 9.42 | > 1 | – | -1 | 23 | 30 | – |
| CCn1c(=O)c2c(nc3n2CCCN3c2ccc(F)cc2)n(CC)c1=O | – | 11 | 10 | > 10 | 0.545 | 1.88 | > 1 | – | – | 29 | 48 | 6.65 |
| CCn1c(=O)c2c(nc3n2CCCN3C2CCCCC2)n(CC)c1=O | -3 | 3 | 3.72 | > 10 | 0.321 | 1.7 | > 1 | > 10 | – | 37 | – | 1.04 |
| CCn1c(=O)c2c(nc3n2CCCN3CCc2ccc(OC)c(OC)c2)n(CC)c1=O | 4 | 15 | 5.87 | > 10 | > 10 | 1.88 | > 1 | > 10 | 35 | 32 | – | – |
| Cn1c(=O)c2c(nc(/C=C/c3cccc(Cl)c3)n2C)n(C)c1=O | 23 | – | – | – | – | – | – | > 10 | – | – | – | – |
| CCn1c(=O)c2c(nc3n2CCCN3CCc2cc(OC)c(OC)c(OC)c2)n(CC)c1=O | – | 6 | > 10 | > 10 | > 10 | 3.87 | > 1 | – | 14 | 24 | 25 | – |
| C#CCn1c(=O)c2c(nc3n2CCCN3c2cc(OC)cc(OC)c2)n(C)c1=O | – | 9 | > 10 | > 1 | 0.228 | 2.04 | > 1 | – | – | 28 | 30 | 9.65 |
| Cn1c(=O)c2c(nc3n2CCCN3Cc2ccc(Cl)c(Cl)c2)n(C)c1=O | 10 | 5 | 0.0629 | > 10 | 4.01 | 3.69 | > 1 | > 10 | – | 30 | – | – |
| CCCn1c(=O)c2c(nc3n2CCCN3CC(=O)N2CCN(Cc3ccccc3)CC2)n(CCC)c1=O | – | 0 | > 10 | > 1 | > 1.5 | 8.22 | > 1 | – | 17 | 28 | 15 | – |
| CCn1c(=O)c2c(nc3n2CCCN3CCc2cccc(OC)c2)n(CC)c1=O | – | 29 | > 10 | 3.41 | > 10 | 2.65 | > 1 | – | 31 | – | 33 | – |
| CCCn1c(=O)c2c(nc3n2CCCN3CC(=O)N2CCN(Cc3ccc(C(F)(F)F)cc3)CC2)n(CCC)c1=O | 5 | 15 | 2.98 | 0.541 | > 1.5 | 7.31 | > 1 | > 10 | 23 | – | – | – |
| C#CCn1c(=O)c2c(nc3n2CCCN3CCc2cc(OC)c(OC)c(OC)c2)n(C)c1=O | – | -2 | > 10 | > 1 | > 10 | 0.723 | > 1 | – | 18 | 5 | 29 | – |
| C#CCn1c(=O)c2c(nc3n2CCCN3Cc2cccnc2)n(C)c1=O | – | 1 | > 10 | > 1 | 1.83 | 6.22 | > 0.3 | – | – | 4 | 21 | – |
| C#CCn1c(=O)c2c(nc3n2CCCN3c2ccc(C(C)C)cc2)n(C)c1=O | 5 | 17 | 10 | – | 5.22 | 1.48 | > 1 | > 10 | – | – | 64 | – |
| C#CCn1c(=O)c2c(nc3n2CCCN3Cc2ccc(OC)cc2)n(C)c1=O | 11 | 7 | 10 | – | 0.555 | 3.03 | – | > 10 | – | – | 50 | 10.2 |
| Cn1c(=O)c2c(nc3n2CCCN3c2cccc(Cl)c2)n(C)c1=O | 15 | -4 | 4.96 | > 10 | 4.42 | 3.76 | > 1 | > 10 | – | 33 | – | – |
| CCn1c(=O)c2c(nc3n2CCCN3CCc2ccccc2OC)n(CC)c1=O | 28 | 20 | 3.26 | 3.03 | 0.506 | 1.83 | > 1 | > 10 | – | – | – | 3.92 |
